# Source: PubChem BioAssay (several laboratories)
# This is a sample that favours compounds with a hit; in the whole collection about 2% have one here.
# Xi reactivation: activators of inactive X chromosome reactivation, primary screen, imaging, XiGFP fibroblasts, GFP high-content imaging, set 2 | XiGFP mouse fibroblasts, % GFP-positive cells imaging, 3 d; cells co-treated with 5-aza-dC sensitizer; scaled so ellipticine positive control = 100% | activation, % at 7.58 µM | hit rate 0.055% among 360,000 | AID 743238, 2013;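 active = mean normalized replicate activation at least 10% and every replicate at or above 10%; inconclusive = only one of the two criteria met; inactive = mean below 10% and not all replicates reach 10%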;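 also: 0% = median of on-plate neutral control wells and 100% = ellipticine 6 µM median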
#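 Schedule: 3 d treatment, 15 min room-temperature fixation; system: 68-5-11 XiGFP fibroblast line; buffer or medium: DMEM plus 5-aza-dC sensitizer; control set: ellipticine 6 µM positive control; compound: one concentration, pinned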
# TROY NFkB inh: inhibitors of TROY-driven NF-kB signaling, primary screen, Q293 LMP1-TROYcd cells, NF-kB luciferase, uHTS. inhibition, % at 10 µM. Q293 LMP1-TROYcd NF-kB luciferase reporter, 4 h. hit rate 0.98% among 360,000;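 active = compounds whose plate-normalised and pattern-corrected inhibition of the luciferase reporter signal at the single screening dose is 50% or more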
# TWEAK-Fn14 inh: inhibitors of TWEAK-Fn14 signaling, primary screen, luciferase reporter cells, uHTS; inhibition, % at 10 µM; hit rate 2% among 360,000; TWEAK-stimulated Fn14 reporter cells, luciferase luminescence, 8 h; in the data active = inhibition above about 50%
# LGR2 inh: inhibitors of bursicon-induced LGR2 CRE-luciferase signal, primary screen, cell-based, HEK293, CRE-luciferase reporter, bursicon stimulation. bursicon-stimulated, 4 h. inhibition, % at 9.99 µM. hit rate 0.35% among 380,000;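 active = drop in luminescence signal, shown as inhibition above about 50% in the replicate tests, limit read from the data, passing the limit was not always enough; inconclusive = probably only some replicates passing the limit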;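 also: agonist challenge used bursicon conditioned medium at about half maximal strength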
# CaV13 ICDI inh: Disruptors of the CACNA1D IQ motif to Ca2+-dependent inactivation inhibitor domain association, primary screening, Förster resonance energy transfer in intact living … | AID 743397 | inhibition, % at 12.3 µM | HEK cells, CFP/YFP FRET ICDI-IQ, plate reader, 10 min; percent FRET-ratio fall versus neutral wells | hit rate 0.098% among 340,000;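 active = mean replicate inhibition of at least 30% and at least 1% of replicates passing that level; inconclusive = only one of the two criteria is met; inactive = neither criterion is met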;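 also: 0% = median of the neutral control wells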
# * = called active by the depositor; ? = inconclusive; · = not tested or not shown.
SMILES,Xi reactivation,TROY NFkB inh,TWEAK-Fn14 inh,LGR2 inh,CaV13 ICDI inh
O=C1/C(=C/c2cccnc2)SC(=S)N1C1CCS(=O)(=O)C1 (configuration not stated),·,17,65*,?,-7
CC(C)Nc1ncnc2c1ncn2[C@H]1CN(Cc2ccc(-c3ccccc3)cc2)C[C@@H](CO)O1,0,30,18,0,-3
O=C(Nc1ccc(N2CCOCC2)cc1)c1cnccn1,0,60*,81*,70*,-3
CN1C(=O)c2cc(NC(=O)Nc3ccc(Cl)cc3)ccc2OC[C@@H]2O[C@H](CC(=O)O)CC[C@@H]21,0,·,·,17,·
O=C(O)CCCNS(=O)(=O)c1ccccc1,·,8,62*,·,-5
C[C@@H]1CN([C@@H](C)CO)C(=O)c2cc(-c3cccc(F)c3)cnc2O[C@@H]1CN(C)C(=O)C1CC1,-1,·,·,2,·
CC(=O)Nc1ccccc1N(CC(O)Cn1c2ccccc2c2ccccc21)S(=O)(=O)c1ccc(C)cc1 (configuration not stated),0,11,53*,3,-5
Cc1ccc(NC2=CC(=O)C(=O)c3ccccc32)c(C)c1,1,74*,75*,37,-6
COc1ccc(NC(=O)N(C)C[C@@H]2OCCCC[C@@H](C)Oc3ccc(NS(C)(=O)=O)cc3C(=O)N([C@H](C)CO)C[C@H]2C)cc1,0,·,·,0,·
COc1ccc(S(=O)(=O)NCCSCc2ccco2)cc1,·,·,72*,24,-5
O=C(CC1CC1)N1[C@H](CO)[C@@H](c2ccccc2)C12CN(Cc1ccccc1F)C2,0,·,·,-12,·
O=C(CNC(=O)c1ccccc1F)NCCN1C(=O)S/C(=C\c2ccc3c(c2)OCO3)C1=O,0,-9,-10,-20,-3
COc1ccc(N/N=C(\C#N)C(=N)SCc2ccccc2)cc1,0,52*,77*,67*,-5
C[C@@H]1CN([C@H](C)CO)S(=O)(=O)c2ccc(-c3cccc(C#N)c3)cc2O[C@@H]1CN(C)Cc1cccc(F)c1,0,·,·,14,·
Cc1ccc(S(=O)(=O)/C(=C/Cl)NC(=O)c2ccccc2)cc1,0,-10,77*,40,-15
Cc1cccc(NC(=S)N=Nc2c(O)[nH]c3ccccc23)c1,0,-46,83*,10,-2
Cc1csc(-c2cc(C(=O)NCc3cc(C(F)(F)F)cc(C(F)(F)F)c3)n[nH]2)c1,0,52*,-80,18,-17
C[C@@H]1CN([C@@H](C)CO)C(=O)c2cc(NS(=O)(=O)c3cn(C)cn3)ccc2O[C@@H]1CN(C)S(=O)(=O)c1cn(C)cn1,0,·,·,-9,·
C[C@@H]1CN([C@H](C)CO)C(=O)c2cc(-c3cccc(C(=O)N(C)C)c3)cnc2O[C@H]1CN(C)S(=O)(=O)c1cccc(F)c1,1,·,·,1,·
COc1ccc2c3c([nH]c2c1)[C@@H](CO)N(C(=O)c1ccc(F)cc1)CC31CCN(C(=O)CC2CC2)CC1,0,·,·,-4,·
COc1ccc2[nH]c3c(NCCC4=CCCCC4)ncnc3c2c1,0,28,79*,14,-4
COc1ccc(S(=O)(=O)N(C(=O)c2ccncc2)c2ccc3oc4c(c3c2)CCCC4)cc1,0,44,51*,18,-4
N#C/C(=C\c1cccc([N+](=O)[O-])c1)c1nnc2n1CCCCC2,0,82*,91*,20,-5
COc1ccccc1NC(=O)N[C@@H]1CC[C@@H](CCn2cc(-c3ccccc3)nn2)O[C@@H]1CO,1,·,·,-38,·
Cc1ccccc1-c1cnc2c(c1)C(=O)N([C@@H](C)CO)C[C@H](C)[C@@H](CN(C)C(=O)c1ccc(F)cc1)O2,-1,·,·,-1,·
SMILES,Xi reactivation,TROY NFkB inh,TWEAK-Fn14 inh,LGR2 inh,CaV13 ICDI inh
C[C@@H]1CN([C@@H](C)CO)C(=O)c2cc(NC(=O)CCN3CCOCC3)ccc2O[C@@H]1CN(C)Cc1ccccc1,0,·,·,-18,·
c1ccc(-c2cnn3c(-c4ccccc4)c(-c4ccccc4)nc3n2)cc1,99*,-44,-8,-22,-35
O=C(C[C@@H]1CC[C@H]2[C@@H](COC[C@@H](O)CN2CCc2ccccc2)O1)NCc1ccc(F)cc1,0,·,·,13,·
C#CCOC(=O)c1ccccc1C(=O)n1nnc2ccccc21,·,36,55*,4,-4
COc1ccc(NCc2nnc(SCc3ccc(Cl)cc3)n2-c2ccccc2)cc1,0,60*,16,15,-18
O=C(C[C@H]1C[C@H]2c3cc(NC(=O)Cc4ccncc4)ccc3O[C@H]2[C@@H](CO)O1)NCCN1CCCCC1,0,·,·,15,·
